From ChEMBL document CHEMBL1811853, “Design and evaluation of 3-aminopyrazolopyridinone kinase inhibitors inspired by the natural product indirubin” (Bioorg Med Chem, 2011)

Legend:
[1] = biological target: Tyrosine-protein kinase Lck (Homo sapiens, UniProt P06239); experiment: Inhibition of LCK at 30 uM by microfluidic mobility shift assay
Outline: (§1)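 Single-concentration screen, singlicate, 30 uM final (diluted from 1 mM DMSO solutions), fluorescently tagged peptide substrate appropriate to each kinase, ATP at apparent Km for each protein. Phosphorylated and unphosphorylated peptides separated electrophoretically; conversion is the phosphorylated peak area over the sum of both peaks. No-inhibitor and no-ATP controls; H89 reference on each plate.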

[2] = biological target: Mitogen-activated protein kinase 14 (Homo sapiens, UniProt Q16539); experiment: Inhibition of p38alpha at 30 uM by microfluidic mobility shift assay; outline: as §1
[3] = biological target: Proto-oncogene tyrosine-protein kinase Src (Homo sapiens, UniProt P12931); experiment: Inhibition of SRC at 30 uM by microfluidic mobility shift assay; outline: as §1
[4] = biological target: Tyrosine-protein kinase Lyn (Homo sapiens, UniProt P07948); experiment: Inhibition of LYN at 30 uM by microfluidic mobility shift assay; outline: as §1
[5] = biological target: Mitogen-activated protein kinase 3 (Homo sapiens) (UniProt P27361); experiment: Inhibition of ERK1 at 30 uM by microfluidic mobility shift assay; outline: as §1
Chain of Mitogen-activated protein kinase 3 (Homo sapiens) (P27361 whole entry): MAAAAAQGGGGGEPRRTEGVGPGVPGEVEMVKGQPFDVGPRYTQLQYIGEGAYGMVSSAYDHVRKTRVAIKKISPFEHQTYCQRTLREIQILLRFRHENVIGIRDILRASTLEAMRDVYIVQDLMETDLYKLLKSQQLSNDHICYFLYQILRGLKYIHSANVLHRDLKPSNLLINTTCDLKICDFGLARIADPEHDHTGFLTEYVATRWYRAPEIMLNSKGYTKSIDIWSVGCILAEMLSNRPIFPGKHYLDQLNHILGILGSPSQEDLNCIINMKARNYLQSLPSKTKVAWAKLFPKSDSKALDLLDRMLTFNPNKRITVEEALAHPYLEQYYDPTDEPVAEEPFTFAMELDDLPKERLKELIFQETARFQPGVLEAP

[6] = biological target: Insulin receptor (Homo sapiens) (UniProt P06213); experiment: Inhibition of INSR at 30 uM by microfluidic mobility shift assay; outline: as §1
Chain of Insulin receptor (Homo sapiens) (P06213 28-758 limits assumed): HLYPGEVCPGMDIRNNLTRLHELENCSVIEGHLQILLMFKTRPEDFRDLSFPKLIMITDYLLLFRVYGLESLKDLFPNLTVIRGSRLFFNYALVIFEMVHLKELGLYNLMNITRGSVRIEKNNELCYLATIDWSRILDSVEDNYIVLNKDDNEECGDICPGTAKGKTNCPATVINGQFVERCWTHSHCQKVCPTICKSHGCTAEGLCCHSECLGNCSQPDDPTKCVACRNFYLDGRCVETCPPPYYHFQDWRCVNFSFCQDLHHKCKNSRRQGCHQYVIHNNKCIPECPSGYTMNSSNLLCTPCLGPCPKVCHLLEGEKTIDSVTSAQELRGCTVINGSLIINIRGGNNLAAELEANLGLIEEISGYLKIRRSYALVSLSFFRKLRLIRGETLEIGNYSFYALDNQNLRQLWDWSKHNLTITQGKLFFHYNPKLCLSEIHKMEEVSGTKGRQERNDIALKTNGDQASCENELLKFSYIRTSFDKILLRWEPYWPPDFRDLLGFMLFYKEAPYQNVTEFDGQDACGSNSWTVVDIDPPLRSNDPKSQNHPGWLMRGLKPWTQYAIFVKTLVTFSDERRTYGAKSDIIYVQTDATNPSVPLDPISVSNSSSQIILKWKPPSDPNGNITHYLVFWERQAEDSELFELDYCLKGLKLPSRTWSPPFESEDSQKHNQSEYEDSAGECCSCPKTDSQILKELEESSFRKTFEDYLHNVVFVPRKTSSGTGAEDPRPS
Chain of Insulin receptor (Homo sapiens) (P06213 763-1382 limits assumed): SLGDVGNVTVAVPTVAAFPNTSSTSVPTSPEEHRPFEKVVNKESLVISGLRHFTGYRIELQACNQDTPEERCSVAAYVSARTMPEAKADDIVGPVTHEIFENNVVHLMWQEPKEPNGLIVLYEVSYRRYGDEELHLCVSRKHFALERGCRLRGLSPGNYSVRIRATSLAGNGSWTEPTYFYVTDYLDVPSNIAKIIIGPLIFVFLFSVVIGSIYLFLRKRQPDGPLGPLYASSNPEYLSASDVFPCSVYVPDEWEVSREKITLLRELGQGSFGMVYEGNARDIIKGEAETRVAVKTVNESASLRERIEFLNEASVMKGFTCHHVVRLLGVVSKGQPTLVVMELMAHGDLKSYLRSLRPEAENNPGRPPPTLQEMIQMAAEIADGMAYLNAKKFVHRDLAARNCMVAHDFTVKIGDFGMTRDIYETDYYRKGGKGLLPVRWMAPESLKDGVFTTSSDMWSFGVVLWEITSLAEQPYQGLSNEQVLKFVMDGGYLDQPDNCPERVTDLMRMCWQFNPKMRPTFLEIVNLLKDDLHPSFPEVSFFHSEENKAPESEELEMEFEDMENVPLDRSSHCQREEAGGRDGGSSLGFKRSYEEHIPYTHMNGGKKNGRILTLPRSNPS

[7] = biological target: RAC-beta serine/threonine-protein kinase (Homo sapiens) (UniProt P31751); experiment: Inhibition of AKT2 at 30 uM by microfluidic mobility shift assay; outline: as §1
[8] = biological target: T1, Serine/threonine-protein kinase D2 (Homo sapiens) (UniProt Q9BZL6); experiment: Inhibition of PKD2 at 30 uM by microfluidic mobility shift assay; outline: as §1
T1 sequence (whole entry): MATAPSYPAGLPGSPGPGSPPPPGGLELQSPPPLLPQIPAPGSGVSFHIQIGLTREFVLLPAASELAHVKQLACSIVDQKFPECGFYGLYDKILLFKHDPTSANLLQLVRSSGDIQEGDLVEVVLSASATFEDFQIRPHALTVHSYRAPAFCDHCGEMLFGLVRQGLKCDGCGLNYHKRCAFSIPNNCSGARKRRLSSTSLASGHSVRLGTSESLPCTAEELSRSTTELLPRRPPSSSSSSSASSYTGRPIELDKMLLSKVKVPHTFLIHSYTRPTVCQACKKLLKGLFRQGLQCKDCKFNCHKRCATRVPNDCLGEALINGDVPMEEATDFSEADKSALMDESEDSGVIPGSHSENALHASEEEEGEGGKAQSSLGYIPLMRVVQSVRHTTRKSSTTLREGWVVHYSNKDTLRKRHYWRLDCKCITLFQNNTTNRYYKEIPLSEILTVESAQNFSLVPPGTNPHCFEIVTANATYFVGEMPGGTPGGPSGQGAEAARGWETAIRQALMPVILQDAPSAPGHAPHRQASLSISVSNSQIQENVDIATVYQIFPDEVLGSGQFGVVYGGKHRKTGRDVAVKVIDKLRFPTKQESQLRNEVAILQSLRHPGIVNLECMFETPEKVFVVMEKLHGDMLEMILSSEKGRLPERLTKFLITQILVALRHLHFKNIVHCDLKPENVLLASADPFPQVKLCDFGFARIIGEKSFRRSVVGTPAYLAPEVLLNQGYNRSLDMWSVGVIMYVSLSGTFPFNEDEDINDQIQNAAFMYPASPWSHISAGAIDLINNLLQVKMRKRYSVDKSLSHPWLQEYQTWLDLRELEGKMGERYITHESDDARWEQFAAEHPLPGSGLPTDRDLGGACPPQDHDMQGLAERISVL

[9] = biological target: Ribosomal protein S6 kinase alpha-1 (Homo sapiens) (UniProt Q15418); experiment: Inhibition of RSK1 at 30 uM by microfluidic mobility shift assay; outline: as §1
Chain of Ribosomal protein S6 kinase alpha-1 (Homo sapiens) (Q15418 whole entry): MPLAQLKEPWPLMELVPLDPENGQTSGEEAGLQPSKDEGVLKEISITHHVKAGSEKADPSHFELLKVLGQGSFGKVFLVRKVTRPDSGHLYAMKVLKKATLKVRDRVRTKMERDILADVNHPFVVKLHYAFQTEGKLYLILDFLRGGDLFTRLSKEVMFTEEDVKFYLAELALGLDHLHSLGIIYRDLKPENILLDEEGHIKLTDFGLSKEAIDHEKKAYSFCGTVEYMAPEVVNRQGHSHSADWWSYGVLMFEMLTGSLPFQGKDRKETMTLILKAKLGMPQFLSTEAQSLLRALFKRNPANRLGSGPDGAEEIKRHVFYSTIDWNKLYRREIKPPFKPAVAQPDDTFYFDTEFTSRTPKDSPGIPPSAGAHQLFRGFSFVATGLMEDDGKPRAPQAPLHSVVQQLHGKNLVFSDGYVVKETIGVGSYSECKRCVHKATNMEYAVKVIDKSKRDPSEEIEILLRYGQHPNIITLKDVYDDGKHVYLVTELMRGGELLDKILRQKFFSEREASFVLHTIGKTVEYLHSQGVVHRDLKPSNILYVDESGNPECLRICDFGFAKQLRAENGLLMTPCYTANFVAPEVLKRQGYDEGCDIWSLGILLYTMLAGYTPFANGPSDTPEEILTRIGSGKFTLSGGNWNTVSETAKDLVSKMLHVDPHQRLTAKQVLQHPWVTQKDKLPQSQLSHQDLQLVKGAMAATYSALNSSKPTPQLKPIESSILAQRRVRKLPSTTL

[10] = Inhibition of PKA at 30 uM by microfluidic mobility shift assay; outline: as §1
[11] = biological target: Serine/threonine-protein kinase Chk2 (Homo sapiens, UniProt O96017); experiment: Inhibition of CHK2 at 30 uM by microfluidic mobility shift assay; outline: as §1
Chain of Serine/threonine-protein kinase Chk2 (O96017 whole entry): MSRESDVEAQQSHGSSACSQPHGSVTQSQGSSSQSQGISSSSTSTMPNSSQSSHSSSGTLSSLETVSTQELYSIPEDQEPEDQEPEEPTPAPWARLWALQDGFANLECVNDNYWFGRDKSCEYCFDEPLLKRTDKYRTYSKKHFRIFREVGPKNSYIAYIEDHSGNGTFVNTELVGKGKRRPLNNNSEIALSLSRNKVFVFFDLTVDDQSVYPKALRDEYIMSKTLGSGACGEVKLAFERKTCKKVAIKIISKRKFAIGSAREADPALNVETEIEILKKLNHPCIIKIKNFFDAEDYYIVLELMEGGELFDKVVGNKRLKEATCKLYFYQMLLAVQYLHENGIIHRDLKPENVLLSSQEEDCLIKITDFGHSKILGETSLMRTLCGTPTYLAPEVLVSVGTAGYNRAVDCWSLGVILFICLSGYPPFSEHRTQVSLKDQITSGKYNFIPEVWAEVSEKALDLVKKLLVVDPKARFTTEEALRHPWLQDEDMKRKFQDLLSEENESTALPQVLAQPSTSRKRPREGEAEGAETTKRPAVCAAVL

[12] = biological target: Tyrosine-protein kinase ABL1 (Homo sapiens, UniProt P00519); experiment: Inhibition of ABL at 30 uM by microfluidic mobility shift assay; outline: as §1
[13] = biological target: T2, MAP kinase-activated protein kinase 5 (Homo sapiens) (UniProt Q8IW41); experiment: Inhibition of PRAK1 at 30 uM by microfluidic mobility shift assay; outline: as §1
T2 sequence (whole entry): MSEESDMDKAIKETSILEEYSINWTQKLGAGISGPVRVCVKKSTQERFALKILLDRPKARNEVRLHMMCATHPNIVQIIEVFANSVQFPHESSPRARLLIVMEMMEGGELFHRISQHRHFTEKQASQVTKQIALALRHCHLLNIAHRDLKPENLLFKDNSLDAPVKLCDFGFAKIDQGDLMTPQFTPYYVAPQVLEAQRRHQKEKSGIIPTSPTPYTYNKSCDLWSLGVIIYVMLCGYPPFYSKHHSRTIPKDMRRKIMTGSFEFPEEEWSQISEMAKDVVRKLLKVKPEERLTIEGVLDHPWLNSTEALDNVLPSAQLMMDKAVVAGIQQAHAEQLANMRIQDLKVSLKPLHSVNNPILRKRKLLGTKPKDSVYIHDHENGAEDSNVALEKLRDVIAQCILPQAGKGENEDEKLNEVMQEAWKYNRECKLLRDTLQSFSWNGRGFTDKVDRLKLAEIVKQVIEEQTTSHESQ

[14] = biological target: RAC-alpha serine/threonine-protein kinase (Homo sapiens) (UniProt P31749); experiment: Inhibition of AKT1 at 30 uM by microfluidic mobility shift assay; outline: as §1
Chain of RAC-alpha serine/threonine-protein kinase (Homo sapiens) (P31749 whole entry): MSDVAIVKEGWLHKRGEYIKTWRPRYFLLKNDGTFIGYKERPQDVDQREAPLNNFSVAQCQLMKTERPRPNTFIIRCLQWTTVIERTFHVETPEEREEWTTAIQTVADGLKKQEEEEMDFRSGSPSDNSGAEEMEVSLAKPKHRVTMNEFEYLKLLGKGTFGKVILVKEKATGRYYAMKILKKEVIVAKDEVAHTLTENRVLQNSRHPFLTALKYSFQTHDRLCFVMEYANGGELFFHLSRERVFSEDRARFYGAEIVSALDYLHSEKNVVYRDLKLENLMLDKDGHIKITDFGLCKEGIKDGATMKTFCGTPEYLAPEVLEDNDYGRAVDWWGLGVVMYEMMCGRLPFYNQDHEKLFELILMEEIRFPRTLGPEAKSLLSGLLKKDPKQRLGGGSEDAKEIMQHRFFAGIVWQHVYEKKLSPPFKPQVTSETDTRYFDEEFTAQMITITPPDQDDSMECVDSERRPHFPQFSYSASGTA

[15] = biological target: T3, Serine/threonine-protein kinase Chk1 (Homo sapiens) (UniProt O14757); experiment: Inhibition of CHK1 at 30 uM by microfluidic mobility shift assay; outline: as §1
T3 sequence (whole entry): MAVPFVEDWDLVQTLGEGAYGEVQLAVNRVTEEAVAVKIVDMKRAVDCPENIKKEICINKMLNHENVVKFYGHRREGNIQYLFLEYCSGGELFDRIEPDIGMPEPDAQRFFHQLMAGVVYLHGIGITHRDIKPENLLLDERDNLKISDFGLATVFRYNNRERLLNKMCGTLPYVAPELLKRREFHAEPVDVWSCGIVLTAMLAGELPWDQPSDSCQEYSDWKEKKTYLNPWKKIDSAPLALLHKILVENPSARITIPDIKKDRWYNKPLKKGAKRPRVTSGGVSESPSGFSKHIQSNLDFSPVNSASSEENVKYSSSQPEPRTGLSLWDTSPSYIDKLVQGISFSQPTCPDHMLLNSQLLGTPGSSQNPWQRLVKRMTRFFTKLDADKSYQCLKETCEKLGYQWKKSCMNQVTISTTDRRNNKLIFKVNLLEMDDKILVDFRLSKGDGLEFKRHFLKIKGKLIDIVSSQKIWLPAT

[16] = biological target: Mitogen-activated protein kinase 1 (Homo sapiens) (UniProt P28482); experiment: Inhibition of ERK2 at 30 uM by microfluidic mobility shift assay; outline: as §1
[17] = biological target: Glycogen synthase kinase-3 beta (Homo sapiens) (UniProt P49841); experiment: Inhibition of GSK3B at 30 uM by microfluidic mobility shift assay; outline: as §1
[18] = biological target: Tyrosine-protein kinase Fyn (Homo sapiens, UniProt P06241); experiment: Inhibition of FYN at 30 uM by microfluidic mobility shift assay; outline: as §1
Chain of Tyrosine-protein kinase Fyn (P06241 2-537 limits assumed): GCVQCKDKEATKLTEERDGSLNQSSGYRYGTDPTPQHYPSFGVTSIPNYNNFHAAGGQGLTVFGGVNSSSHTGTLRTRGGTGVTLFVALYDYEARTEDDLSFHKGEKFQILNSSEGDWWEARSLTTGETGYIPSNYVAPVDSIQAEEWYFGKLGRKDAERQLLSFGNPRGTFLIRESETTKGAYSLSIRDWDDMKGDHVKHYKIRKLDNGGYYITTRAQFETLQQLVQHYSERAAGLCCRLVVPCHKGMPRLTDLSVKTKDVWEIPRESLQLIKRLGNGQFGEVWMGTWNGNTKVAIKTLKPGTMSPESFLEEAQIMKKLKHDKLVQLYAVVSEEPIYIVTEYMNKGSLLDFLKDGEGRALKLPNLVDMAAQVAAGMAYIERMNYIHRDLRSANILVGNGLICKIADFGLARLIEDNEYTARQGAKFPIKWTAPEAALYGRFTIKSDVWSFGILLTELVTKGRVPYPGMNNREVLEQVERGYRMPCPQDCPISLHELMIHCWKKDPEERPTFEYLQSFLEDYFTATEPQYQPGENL

[19] = biological target: Ribosomal protein S6 kinase alpha-5 (Homo sapiens) (UniProt O75582); experiment: Inhibition of MSK1 at 30 uM by microfluidic mobility shift assay; outline: as §1
Chain of Ribosomal protein S6 kinase alpha-5 (Homo sapiens) (O75582 whole entry, looked up): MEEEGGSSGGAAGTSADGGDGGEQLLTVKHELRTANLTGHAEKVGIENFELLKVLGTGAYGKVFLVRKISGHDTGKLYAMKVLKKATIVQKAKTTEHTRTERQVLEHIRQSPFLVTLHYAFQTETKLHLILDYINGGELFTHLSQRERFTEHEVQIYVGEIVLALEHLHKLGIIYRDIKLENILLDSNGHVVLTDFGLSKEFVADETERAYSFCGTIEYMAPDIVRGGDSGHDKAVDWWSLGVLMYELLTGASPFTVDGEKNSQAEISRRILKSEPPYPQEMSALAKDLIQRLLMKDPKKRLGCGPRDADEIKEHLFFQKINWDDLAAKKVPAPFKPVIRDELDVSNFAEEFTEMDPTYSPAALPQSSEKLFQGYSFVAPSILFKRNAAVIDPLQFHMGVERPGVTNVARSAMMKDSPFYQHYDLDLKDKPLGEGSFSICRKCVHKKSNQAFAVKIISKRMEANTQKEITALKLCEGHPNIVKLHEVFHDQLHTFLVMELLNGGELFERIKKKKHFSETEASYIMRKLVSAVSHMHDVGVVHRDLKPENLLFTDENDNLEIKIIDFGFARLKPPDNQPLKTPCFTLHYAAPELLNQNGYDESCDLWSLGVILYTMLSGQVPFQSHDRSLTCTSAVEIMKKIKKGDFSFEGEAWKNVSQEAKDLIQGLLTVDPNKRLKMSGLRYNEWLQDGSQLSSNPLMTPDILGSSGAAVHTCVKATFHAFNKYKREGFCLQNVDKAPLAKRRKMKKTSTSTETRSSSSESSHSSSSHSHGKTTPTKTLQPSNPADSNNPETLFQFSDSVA

[20] = biological target: T4, Aurora kinase A (Homo sapiens) (UniProt O14965); experiment: Inhibition of AurA at 30 uM by microfluidic mobility shift assay; outline: as §1
T4 sequence (whole entry): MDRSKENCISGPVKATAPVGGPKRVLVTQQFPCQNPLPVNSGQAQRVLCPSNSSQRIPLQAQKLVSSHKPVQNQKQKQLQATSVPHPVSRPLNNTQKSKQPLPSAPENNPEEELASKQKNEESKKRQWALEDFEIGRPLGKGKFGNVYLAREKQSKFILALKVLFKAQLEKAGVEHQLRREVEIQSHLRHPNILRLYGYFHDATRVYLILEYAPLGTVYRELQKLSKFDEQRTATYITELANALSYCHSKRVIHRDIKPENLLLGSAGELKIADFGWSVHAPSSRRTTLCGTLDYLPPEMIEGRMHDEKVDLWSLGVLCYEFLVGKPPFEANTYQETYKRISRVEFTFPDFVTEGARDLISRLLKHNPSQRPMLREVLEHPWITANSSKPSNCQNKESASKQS

[21] = biological target: MAP kinase-activated protein kinase 2 (Homo sapiens, UniProt P49137); experiment: Inhibition of MAPKAPK2 at 30 uM by microfluidic mobility shift assay; outline: as §1

Row | inhibition [1] [%] | inhibition [2] [%] | inhibition [3] [%] | inhibition [4] [%] | inhibition [5] [%] | inhibition [6] [%] | inhibition [7] [%] | inhibition [9] [%] | inhibition [10] [%] | inhibition [11] [%] | inhibition [12] [%] | inhibition [13] [%] | inhibition [14] [%] | inhibition [15] [%] | inhibition [16] [%] | inhibition [17] [%] | inhibition [18] [%] | inhibition [19] [%] | inhibition [20] [%] | inhibition [21] [%] | SMILES | further results
1 | 12 | 10 | 7 | 8 | 4 | -2 | -7 | 4 | 2 | 4 | 7 | 10 | 1 | -1 | 6 | 7 | 7 | 10 | 10 | 7 | Cc1cc2nn(-c3ccccc3)c(N)c2c(N2CCCCC2)n1 | inhibition [8]: 5%
2 | 44 | -3 | 45 | 51 | 15 | 0 | 7 | 30 | 71 | 23 | 24 | 5 | 17 | 13 | 7 | 73 | 43 | 74 | 72 | 1 | Cc1cc2[nH]nc(N)c2c(N2CCOCC2)n1 | 
3 | 0 | 3 | 2 | 6 | 3 | 1 | 2 | 2 | 1 | 4 | 4 | 2 | 3 | 0 | -1 | 10 | -3 | 3 | 32 | 3 | COCCNc1nc(C)cc2nn(-c3ccccc3)c(N)c12 | inhibition [8]: -1%
4 | 11 | -5 | 5 | 5 | 4 | 2 | 1 | -3 | 8 | 12 | 4 | 1 | 2 | 2 | 0 | 13 | 4 | 2 | 13 | 11 | Cc1cc2[nH]ncc2c(=O)[nH]1 | 
5 | 13 | 55 | 9 | 29 | 5 | 3 | 3 | -3 | 4 | 7 | 19 | 2 | -1 | 6 | 1 | 4 | 13 | -2 | 3 | 1 | Nc1c2cnc(-c3ccccc3)cc2nn1-c1ccccc1 | 
6 | 6 | 4 | 4 | 11 | 13 | -2 | 0 | 23 | 6 | 4 | 19 | 17 | 6 |  | 1 | 8 | 8 | 7 | 41 | 7 | Cc1cc2c(c(N)nn2C)c(N2CCCCC2)n1 | inhibition [8]: 16%
7 |  | 5 | 18 |  |  | 3 |  |  | 100 |  | 8 | 37 |  |  |  | 10 |  |  | 71 | 41 | O=S(=O)(NCCNC/C=C/c1ccc(Br)cc1)c1cccc2cnccc12 | 
8 | 6 | 2 | 6 | 8 | 8 | 5 | -3 | 11 | 19 | 7 | 11 | 13 | -1 |  | 4 | 9 | 3 | 13 | 31 | 7 | Cc1cc2[nH]nc(N)c2cn1 | inhibition [8]: 25%
